High-throughput results: PubChem, Broad Institute
T cruzi growth-1: T. cruzi intracellular proliferation inhibitors, primary screen, cell-based, beta-gal Tulahuen parasites, NIH3T3 host, luminescence | T. cruzi beta-gal in NIH3T3, GalScreen luminescence, 90 h | inhibition, % at 8.34 µM | 77,000 compounds, 5.9% hits | AID 624255, 2012;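 active means mean inhibition above about 93%, with at least 55% of replicates each passing it, limit read from the data, passing the limit was not always enough; inconclusive means only one of those two conditions holds; inactive means neither condition holds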
GASC1 inh: inhibitors of GASC-1 (KDM4C) histone demethylase, primary screen, biochemical, single concentration HTS; Lysine-specific demethylase 4C (Homo sapiens), Q9H3R0; GST-KDM4C 2-372, H3K9me3 peptide, LANCE TR-FRET; inhibition, % at 12.5 µM; 96,000 compounds, 0.15% hits;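 active means mean replicate inhibition above about 25%, with at least 55% of replicates also reaching it, limit read from the data, passing the limit was not always enough; inconclusive means only one of those two conditions met; inactive means neither condition met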
Target sequence (Q9H3R0 2-372 limits assumed): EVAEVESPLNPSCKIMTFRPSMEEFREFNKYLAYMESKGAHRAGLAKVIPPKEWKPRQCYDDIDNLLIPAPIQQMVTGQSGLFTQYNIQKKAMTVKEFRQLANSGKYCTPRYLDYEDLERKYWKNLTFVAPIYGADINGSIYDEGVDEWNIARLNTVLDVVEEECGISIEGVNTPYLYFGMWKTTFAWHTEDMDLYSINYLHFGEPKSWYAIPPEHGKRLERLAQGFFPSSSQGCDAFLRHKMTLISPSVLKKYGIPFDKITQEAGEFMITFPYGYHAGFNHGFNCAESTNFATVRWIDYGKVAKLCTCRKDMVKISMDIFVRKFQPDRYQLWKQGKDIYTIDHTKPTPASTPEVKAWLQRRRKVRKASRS
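Assay system: GST-GASC-1 enzyme fragment 2-372 | Amount: 10 nM enzyme | Medium: HEPES buffer, pH 7.5, plus ascorbate | Reagent: H3K9me3 peptide substrate, Fe(II), 2-oxoglutarate | Doses: Single-point compound screen | Incubation: 30 min demethylation and 1 h detection at room temperature | Measured by: LANCE TR-FRET, excitation 340 nm, emissions 618 and 671 nm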
Pf Dd2 growth: P. falciparum Dd2 growth inhibitors, primary screen, SYBR Green fluorescence, single dose replicates | 72 h; hits give low values | activity change, % at 10 µM | 94,000 compounds, 2.3% hits; in the data active means activity change below about -80%; inconclusive means no clear call, values can overlap the other calls
IDH1 R132H inh: inhibitors of IDH1 R132H reductase, primary screen, biochemical, plate reader, single point. diaphorase/resazurin fluorescence, 60 min. 70,000 compounds, 0.18% hits. Isocitrate dehydrogenase [NADP] cytoplasmic (Homo sapiens), O75874. AID 624101, 2012. inhibition, % at 10 µM; in the data active means inhibition above about 34%; inconclusive means no clear call, values can overlap the other calls; inactive means below about 11%;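 further: 0% = DMSO and 100% = no enzyme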
Target sequence (O75874 whole entry R132H): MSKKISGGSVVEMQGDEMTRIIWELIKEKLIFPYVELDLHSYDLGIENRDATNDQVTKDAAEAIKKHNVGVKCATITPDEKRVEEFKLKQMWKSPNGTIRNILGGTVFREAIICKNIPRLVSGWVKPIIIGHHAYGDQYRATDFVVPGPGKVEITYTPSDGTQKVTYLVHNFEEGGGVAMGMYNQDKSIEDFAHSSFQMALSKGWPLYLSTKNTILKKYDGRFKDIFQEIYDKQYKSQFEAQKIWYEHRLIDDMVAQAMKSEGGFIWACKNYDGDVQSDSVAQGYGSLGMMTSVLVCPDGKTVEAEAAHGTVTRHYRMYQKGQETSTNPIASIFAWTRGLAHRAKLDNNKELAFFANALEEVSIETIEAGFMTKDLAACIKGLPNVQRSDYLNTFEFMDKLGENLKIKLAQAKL
T cruzi growth-2: T. cruzi intracellular proliferation inhibitors, confirmation, cell-based, NIH3T3 host, beta-gal parasite, luminescence, cherry-pick | T. cruzi beta-gal in NIH3T3, GalScreen luminescence, 90 h | shares compounds with T cruzi growth-1 | inhibition, % at 8.35 µM | 5,600 compounds, 72% hits;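 active means mean replicate inhibition above about 95% and at least 55% of replicates individually reaching it, limit read from the data; inconclusive means only one of the two criteria is met; inactive means neither criterion is met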
T cruzi growth-3: inhibitors of intracellular T. cruzi replication, confirmation, NIH3T3 host cells, beta-gal parasites, cherry-pick, set 2; shares compounds with T cruzi growth-1; T. cruzi beta-gal in NIH3T3, GalScreen luminescence, 90 h; inhibition, % at 2.09 µM; 5,600 compounds, 21% hits;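 active means mean inhibition above about 95%, with at least 55% of replicates also reaching it, limit read from the data; inconclusive means meets just one of the two conditions; inactive means meets neither condition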;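 further: plate controls were neutral control median for no effect and positive control median for full effect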
NIH3T3 tox: cytotoxicity in mouse NIH/3T3 fibroblasts, confirmation, cytotoxicity control for T. cruzi proliferation inhibitor project, cell-based, cherry-pick, single point | shares compounds with T cruzi growth-1 | NIH/3T3 viability, CellTiter-Glo ATP luminescence, 90 h | cytotoxicity (signal decrease), % at 8.35 µM | 5,600 compounds, 14% hits | AID 651742, 2012;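 active means mean signal decrease across replicates above about 35% based on untreated-well scatter, with enough replicates individually passing, limit read from the data; inconclusive means no rule stated though some were filed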;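 further: 0% = median of neutral control wells and 100% = median of positive control wells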
NIH3T3 tox 2: NIH/3T3 fibroblast cytotoxicity, confirmation, cytotoxicity control, cell-based, cherry-pick, single point, set 2. shares compounds with T cruzi growth-1. NIH/3T3 viability, CellTiter-Glo ATP luminescence, 90 h. inhibition, % at 24.9 µM. 5,600 compounds, 56% hits;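 active means mean loss of cell viability signal at or above a set limit, and enough replicates individually reaching it; inconclusive means meets only the mean limit or only the replicate share; inactive means meets neither condition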;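 further: 0% = median of neutral control wells and 100% = median of positive control wells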
* = called active by the depositor; ? = inconclusive; . = not tested or not shown. Only some compounds are listed: those with a hit (about 5.8% of all), similar ones and a draw of the others.

SMILES | T cruzi growth-1 | GASC1 inh | Pf Dd2 growth | IDH1 R132H inh | T cruzi growth-2 | T cruzi growth-3 | NIH3T3 tox | NIH3T3 tox 2
C[C@@H]1CN([C@H](C)CO)C(=O)c2cc(NC(=O)Cc3ccccc3)ccc2O[C@@H](C)CCCCO[C@@H]1CN(C)S(=O)(=O)c1ccc(Cl)cc1 | 108* | -2 | -84* | . | 109* | 85 | -13 | 22
CCc1ccc(NC(=O)CSc2nnc(C)n2-c2ccccc2)cc1 | . | . | . | 0 | . | . | . | .
COc1ccc(NC(=O)Nc2ccc3c(c2)C(=O)N([C@@H](C)CO)C[C@H](C)[C@@H](CN(C)Cc2ccc(Cl)c(Cl)c2)OCCCC[C@H](C)O3)cc1 | 124* | 0 | -29 | 2 | 99* | 113* | 16 | 21
C[C@H]1CN([C@@H](C)CO)S(=O)(=O)c2ccc(C#CC3CC3)cc2O[C@H]1CN(C)C(=O)Cc1ccncc1 | 90 | 1 | -68 | 15 | . | . | . | .
O=C(C[C@H]1C[C@H]2c3cc(NS(=O)(=O)c4ccc(F)cc4)ccc3O[C@H]2[C@H](CO)O1)NCc1ccc(-c2ccccc2)cc1 | 101* | -6 | -71 | 1 | 87 | 101* | 66* | 67*
CN1c2ccc(-c3ccccc3)cc2[C@H]2[C@H](CCN2C(=O)Cc2cccnc2)[C@@H]1CO | 107* | 2 | 9 | . | 111* | 97* | -24 | -13
CCCC(=O)N1CCC2(CC1)CN(Cc1ccccc1F)[C@H](CO)c1c2c2ccc(OC)cc2n1C | . | -1 | ? | . | . | . | . | .
C[C@@H]1CCCCO[C@@H](CN(C)Cc2ccc3c(c2)OCO3)[C@@H](C)CN([C@H](C)CO)C(=O)c2cc(NC(=O)Nc3ccccc3)ccc2O1 | ? | -1 | 18 | . | 112* | 79 | 20 | 18
Cc1noc(C)c1S(=O)(=O)N(C)C[C@H]1OCCCC[C@H](C)Oc2ccc(NC(=O)Nc3ccc(C(F)(F)F)cc3)cc2C(=O)N([C@H](C)CO)C[C@H]1C | 96 | 1 | -76 | . | . | . | . | .
Cc1ccc(S(=O)(=O)N(C)C[C@@H]2Oc3ncc(C#Cc4ccc(C(F)(F)F)cc4)cc3C(=O)N([C@H](C)CO)C[C@@H]2C)cc1 | ? | -4 | -45 | 0 | 89 | 112* | 34 | 39*
CCCNC(=O)C[C@H]1C[C@H]2c3cc(NC(=O)Nc4ccc(OC)cc4)ccc3O[C@H]2[C@H](CO)O1 | 37 | -2 | -3 | 0 | . | . | . | .
COCC(=O)N1[C@H](C#N)[C@@H](c2ccccc2)[C@@H]1CO | 29 | -1 | 35 | . | . | . | . | .
C[C@@H]1CCCCO[C@H](CN(C)C)[C@@H](C)CN([C@H](C)CO)C(=O)c2cc(NC(=O)Nc3cccc4ccccc34)ccc2O1 | 69 | 5 | 23 | . | . | . | . | .
COc1ccc(S(=O)(=O)N(C)C[C@H]2Oc3ccc(NC(=O)Nc4ccc(C(F)(F)F)cc4)cc3C(=O)N([C@H](C)CO)C[C@H]2C)cc1 | ? | -3 | -18 | 0 | 103* | 25 | 42* | 51*
C[C@H](CO)N1C[C@H](C)[C@H](CN(C)S(=O)(=O)c2ccc(Cl)cc2)OCCCC[C@H](C)Oc2ccc(NS(=O)(=O)c3cccs3)cc2C1=O | 111* | 0 | . | . | 97* | 45 | -24 | -46
Cc1ccc(S(=O)(=O)N2CC[C@@H]3[C@@H](CO)Nc4ccc(-c5ccccc5F)cc4[C@@H]32)cc1 | 116* | -3 | -54 | . | 100* | 103* | 15 | 17
C[C@@H]1CCCCO[C@@H](CN(C)S(=O)(=O)c2ccc(Cl)cc2)[C@@H](C)CN([C@H](C)CO)C(=O)c2cc(NS(=O)(=O)c3ccc(Cl)cc3)ccc2O1 | 74 | -1 | -24 | -1 | . | . | . | .
C[C@H](CO)N1C[C@H](C)[C@H](CN(C)Cc2cccc(C(F)(F)F)c2)Oc2ncc(C#Cc3ccccc3)cc2C1=O | 99* | 0 | -42 | 1 | 102* | 86 | 8 | 31*
CC(C)(Oc1ccc(Cl)cc1)C(=O)Nc1cc(-c2nc3ncccc3o2)ccc1Cl | . | . | . | 0 | . | . | . | .
O=c1cc(CSc2nc3sc4c(c3c(=O)n2Cc2ccco2)CCC4)[nH][nH]1 | . | . | . | -1 | . | . | . | .
O=S(=O)(c1ccccc1)N1CCCCN2[C@H](CO)[C@H](c3ccc(-c4ccccc4)cc3)[C@@H]2C1 | 104* | 1 | 16 | . | 100* | 84 | -5 | 49*
O=C(CSc1ncn(-c2ccccc2)n1)Nc1ccc(F)c(Cl)c1 | . | . | . | -1 | . | . | . | .
CN(C)C(=O)c1cccc(-c2ccc([C@H]3[C@@H](CO)N4CCCCN(C(=O)C5CCC5)C[C@H]34)cc2)c1 | ? | -1 | 1 | . | 107* | 90 | 13 | 15
COc1cccc(S(=O)(=O)Nc2ccc3c(c2)[C@H]2C[C@H](CC(=O)NC4CCCCC4)O[C@H](CO)[C@H]2O3)c1 | 124* | -1 | -37 | 0 | ? | -11 | -3 | 7
Cc1ccccc1S(=O)(=O)N1CC[C@@H]2[C@H]1c1cc(-c3ccccc3)ccc1N(C)[C@H]2CO | 98* | 0 | -70 | . | 107* | 115* | 12 | 103*
SMILES | T cruzi growth-1 | GASC1 inh | Pf Dd2 growth | IDH1 R132H inh | T cruzi growth-2 | T cruzi growth-3 | NIH3T3 tox | NIH3T3 tox 2
O=C(Nc1cccc(F)c1)N[C@@H]1CC[C@@H](CCNS(=O)(=O)c2cccc(Cl)c2)O[C@H]1CO | 26 | -2 | 7 | -1 | . | . | . | .
O=C(Nc1ccc(F)cc1)N1CCCCN2[C@@H](CO)[C@@H](c3ccc(C#CC4CC4)cc3)[C@@H]2C1 | 97* | 1 | -53 | . | 98* | 107* | 119* | 106*
COC(=O)[C@@H]1C[C@@]23C=CC[N+]4([O-])CC[C@@]5(c6ccccc6N[C@@]15C2C)[C@H]34 (stereo partly specified) | . | . | . | 0 | . | . | . | .
CC(=O)c1cccc(NC(=O)CSC2=C(C#N)C(c3ccccc3C)C3=C(CCCC3=O)N2)c1 (stereo unspecified) | . | . | . | 0 | . | . | . | .
CC(C)NC(=O)N1[C@H](C#N)[C@@H](c2ccc(C#CC3CCCCC3)cc2)[C@H]1CO | 54 | 2 | -7 | . | . | . | . | .
Cc1ncc([N+](=O)[O-])n1CC(=O)N(C)c1ccccc1 | . | . | . | 3 | . | . | . | .
O=C(NO)c1ccc(C(=O)N/N=C/c2ccc3c(c2)OCCO3)cc1 | . | . | . | 0 | . | . | . | .
COc1ccc(CN(C)C[C@@H]2OCCCC[C@H](C)Oc3ccc(NC(=O)C4CCCCC4)cc3C(=O)N([C@@H](C)CO)C[C@H]2C)cc1 | 80 | -1 | -69 | 1 | . | . | . | .
C[C@@H]1CN([C@H](C)CO)C(=O)Cc2cc(NC(=O)CCCCCC(=O)Nc3ccccc3N)ccc2O[C@H]1CN(C)S(=O)(=O)c1ccc(Cl)cc1 | -13 | -1 | -51 | 1 | . | . | . | .
Oc1c(C(Nc2ccccn2)c2ccccn2)cc(Cl)c2cccnc12 (stereo unspecified) | . | . | . | 1 | . | . | . | .
C[C@H]1CN([C@@H](C)CO)C(=O)c2cc(C#Cc3ccccc3)cnc2O[C@@H]1CN(C)S(=O)(=O)c1ccccc1F | ? | . | -49 | 0 | 108* | 68 | 37* | 36*
O=C(NC1CCCC1)N1CCCCN2[C@H](CO)[C@@H](c3ccc(/C=C/c4ccccc4)cc3)[C@H]2C1 | 57 | -4 | -29 | . | . | . | . | .
COc1cccc(-c2ccc3c(c2)O[C@@H](CN(C)C(=O)C2CCC2)[C@H](C)CN([C@@H](C)CO)S3(=O)=O)c1 | 110* | 3 | -54 | 0 | 97* | ? | 26 | 27*
